# Experimental data published in ChEMBL document CHEMBL5030534, “Discovery of Novel Anti-Breast-Cancer Inhibitors by Synergistically Antagonizing Microtubule Polymerization and Aryl Hydrocarbon Receptor Expression” (J Med Chem, 2021).
# The source made the active and inactive calls. The rule behind the calls is not given here.
# Assays:
# [1] = biological target: Tubulin (Homo sapiens) (UniProt P68371+Q9H4B7+P0DPH7+P68366+Q13509+Q71U36+P04350+Q3ZCM7+P07437+P68363+Q9BQE3+Q6PEY2+Q13885+Q9BVA1+Q9BUF5); test: Induction of microtubule damage in human MCF7 cells incubated for 48 hrs by DAPI staining based immunofluorescence assay; format: cell-based; details: dose 0.5-4 nM
# Method in brief: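 Blocked with goat serum for 20 min, probed with anti-β-tubulin for 2 h, fluorescent secondary antibody and DAPI nuclear stain, imaged by laser confocal microscopy.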
# [2] = system: MCF7; test: Induction of apoptosis in human MCF7 cells assessed as viable cells at 2 nM measured after 24 hrs by Annexin V-FITC and PI staining based flow cytometry assay (reference value: 96.5%); format: functional; details: read-out: Activity
# [3] = system: MCF7; test: Induction of apoptosis in human MCF7 cells assessed as early apoptotic cells at 0.5 nM measured after 24 hrs by Annexin V-FITC and PI staining based flow cytometry assay (reference value: 0.90%); format: functional
# [4] = system: MCF7; test: Induction of apoptosis in human MCF7 cells assessed as early apoptotic cells at 2 nM measured after 24 hrs by Annexin V-FITC and PI staining based flow cytometry assay (reference value: 1%); format: functional
# [5] = system: MCF7; test: Antiproliferative activity against human MCF7 cells assessed as reduction in cell viability incubated for 48 hrs by MTT assay; format: functional, cell-based; details: MCF7, 48 h
# Method in brief: (§1)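 Cells seeded at 5 × 10³ per well, incubated overnight, then exposed to a range of compound concentrations for 48 h. MTT added for 4 h, medium replaced with DMSO, absorbance read at 570 nm. MCF-7, L-O2 grown in DMEM; MCF-10A, MCF-7/ADR in RPMI 1640. Three independent runs.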
# [6] = system: MCF7; test: Induction of apoptosis in human MCF7 cells assessed as late apoptotic cells at 2 nM measured after 24 hrs in presence of DMBA by Annexin V-FITC and PI staining based flow cytometry assay (reference value: 1.5%); format: functional
# [7] = system: MCF7; test: Induction of apoptosis in human MCF7 cells assessed as necrotic cells at 0.5 nM measured after 24 hrs by Annexin V-FITC and PI staining based flow cytometry assay (reference value: 0.28%); format: functional
# [8] = system: MCF-10A; test: Antiproliferative activity against human MCF-10A cells assessed as reduction in cell viability incubated for 48 hrs by MTT assay; format: cell-based; method in brief: as §1
# [9] = system: MCF7; test: Antitumor activity against human MCF7 cells xenografted in BALB/c nude mouse assessed as decrease in tumor weight at 1 mg/kg, iv administered every 2 days for 21 days and measured every 2 days; format: functional; parameters: scale not given: the % may be the effect or the level left; details: time 21 day
# Method in brief: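 MCF-7 cells (6 × 10⁶) injected subcutaneously into right flank of BALB/c nude mice; after 7 days animals randomized, eight per group. Dosing iv every 2 days for 21 days, vehicle 10% DMSO/5% Tween 80/85% saline. Tumor size and body weight recorded every 2 days; tumors excised and weighed at sacrifice.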
# [10] = system: MCF7; test: Induction of mitochondrial membrane potential loss in human MCF7 cells at 2 nM measured after 24 hrs by JC-1 staining based flow cytometry analysis (reference value: 3.01%); format: functional
# [11] = system: MCF7; test: Induction of apoptosis in human MCF7 cells assessed as early apoptotic cells at 2 nM measured after 24 hrs by Annexin V-FITC and PI staining based flow cytometry assay (reference value: 0.90%); format: functional
# [12] = system: MCF7; test: Cell cycle arrest in human MCF7 cells assessed as decrease in Cdc25c protein expression; format: functional, cell-based; details: dose 1-4 nM
# Method in brief: (§2)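 MCF-7 seeded 4 × 10⁵ per well for 24 h, then DMSO or compound at 1, 2, 4 nM for 24 h. Lysates protein-normalized to 3 mg/mL by BCA, resolved on 4–20% SDS-PAGE and immunoblotted. Bands quantified relative to β-actin (cell-cycle proteins) or GAPDH (apoptosis proteins); n = 3.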
# [13] = system: MCF7; test: Induction of ROS generation in human MCF7 cells measured after 24 hrs by DCFH-DA staining based flow cytometric analysis; format: functional, cell-based; details: dose 0.5-2 nM
# Method in brief: (§3)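 MCF-7 seeded 4 × 10⁵ per well for 24 h, then DMSO or 0.5, 1, 2 nM for 24 h. Loaded with DCFH-DA for 30 min in the dark, resuspended in serum-free medium, DCF fluorescence measured by flow cytometry. For scavenger condition, 2.5 mM N-acetyl-L-cysteine pretreatment, then 2 nM for 24 h. Three runs.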
# [14] = system: MCF7; test: Induction of apoptosis in human MCF7 cells assessed as increase in cleaved Caspase-3 protein expression at 1 to 4 nM; format: functional, cell-based; details: dose 1-4 nM; method in brief: as §2
# [15] = system: MCF7; test: Induction of apoptosis in human MCF7 cells assessed as viable cells at 1 nM measured after 24 hrs by Annexin V-FITC and PI staining based flow cytometry assay (reference value: 96.8%); format: functional; details: read-out: Activity
# [16] = system: MCF7; test: Induction of apoptosis in human MCF7 cells assessed as early apoptotic cells at 1 nM measured after 24 hrs by Annexin V-FITC and PI staining based flow cytometry assay (reference value: 0.90%); format: functional
# [17] = system: MCF7; test: Induction of apoptosis in human MCF7 cells assessed as necrotic cells at 2 nM measured after 24 hrs by Annexin V-FITC and PI staining based flow cytometry assay (reference value: 0.9%); format: functional
# [18] = Toxicity in BALB/c nude mouse xenografted with human MCF7 cells assessed as effect on heart at 0.5 to 1 mg/kg, iv administered every 2 days for 21 days by H and E staining based assay; format: organism-based; details: in vivo, 504 h, dose 0.5-1 mg/kg, time 21 day
# Method in brief: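 Nude mice given 6 × 10⁶ MCF-7 cells subcutaneously on right flank; after 7 days randomized, eight per group. iv dosing every 2 days at 0.5 or 1 mg/kg; vehicle 10% DMSO/5% Tween 80/85% saline; paclitaxel 10 mg/kg and CA-4 20 mg/kg references. Body weight every 2 days; killed after 21 days; organs fixed, paraffin-sectioned, H&E stained.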
# [19] = system: MCF7; test: Induction of mitochondrial membrane potential loss in human MCF7 cells at 0.5 nM measured after 24 hrs by JC-1 staining based flow cytometry analysis (reference value: 3.01%); format: functional
# [20] = system: MCF7; test: Induction of apoptosis in human MCF7 cells assessed as late apoptotic cells at 0.5 nM measured after 24 hrs by Annexin V-FITC and PI staining based flow cytometry assay (reference value: 2.06%); format: functional
# [21] = system: MCF7; test: Induction of apoptosis in human MCF7 cells assessed as late apoptotic cells at 2 nM measured after 24 hrs by Annexin V-FITC and PI staining based flow cytometry assay (reference value: 1.5%); format: functional
# [22] = system: MCF7; test: Inhibition of AhR signalling in human MCF7 cells assessed as reduction in AhR level incubated for 24 hrs by Western blot analysis; format: functional, cell-based; details: dose 1-4 nM
# Method in brief: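 MCF-7 cells seeded 4 × 10⁵ per well, grown 24 h, then exposed to DMSO or 1, 2, 4 nM for 24 h; BAY 2416964 served as AhR antagonist reference. Lysates adjusted to 3 mg/mL protein by BCA, resolved on 4−20% SDS-PAGE, immunoblotted; AhR and CYP1A1 bands normalized to GAPDH. Three independent runs.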
# [23] = system: MCF7; test: Induction of ROS generation in human MCF7 cells at 2 nM measured after 24 hrs in presence of N-acetylcysteine by DCFH-DA staining based flow cytometric analysis; format: functional; method in brief: as §3
# [24] = system: MCF7; test: Cell migration rate in human MCF7 cells at 2 nM incubated for 24 hrs by inverted fluorescence microscopic method (reference value: 11.51%); details: MCF7, 24 h
smiles,measurement,setting,value
Cc1nc(N(C)c2ccc3c(c2)cc(C)n3C)c2ccccc2n1,Activity,[1],Dose-Dependent Effect
same,viability at 0.002 µM,[2],40.1%
same,Activity,[3],1.28%
same,Activity,[4],6.9%
same,IC50,[5],0.9 nM
same,Activity,[6],22%
same,Activity,[7],0.52%
same,IC50,[8],9.3 nM
same,Activity,[9],81.1%
same,Activity,[10],24.7%
same,Activity,[11],12.1%
same,Activity,[12],Dose-Dependent Effect
same,Activity,[13],Dose-Dependent Effect
same,Activity,[14],Active
same,viability at 0.001 µM,[15],61.5%
same,Activity,[16],6.63%
same,Activity,[17],8.3%
same,Activity,[18],Non-Toxic
same,Activity,[19],6.49%
same,Activity,[20],2.17%
same,Activity,[21],44.7%
same,inhibition,[22],Dose-Dependent Effect
same,Activity,[23],24.7%
same,Migration rate at 0.002 µM,[24],3.78%
